Experimental data from publication PMC7305985 (Molecular cell, 2020).

Key:
[1] = test system: KAP1 target genes in HCT116 (CDK9 inhibition); assay: RT-qPCR of KAP1 target genes after flavopiridol treatment; type: cell-based; settings: HCT116, 1 μM, 2 and 4 hr; relative to DMSO, normalized to U6, n=3; Figure 2M
[2] = test system: Pol II (RPB1); assay: AP / IP / co-IP from HCT116 nuclear extracts: Pol II; type: binding; settings: MNase, endogenous IP, Figures 2C, 2D, 6B
In short: (§1)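 Tagged proteins were expressed in HCT116 cells by transfection for 48 hr. Nuclei were released by hypotonic swelling and 27-gauge needle lysis, then extracted for 45 min at 4°C in buffer C brought to 420 mM NaCl. Chromatin was digested with MNase (5 mM CaCl2, 10 min, 37°C). Clarified extract was bound to StrepTactin agarose for 2 hr at 4°C, washed 4X and eluted with desthiobiotin. Blots loaded 1% input.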

[3] = test system: SMAD2; assay: AP / IP / co-IP from HCT116 nuclear extracts: SMAD2; type: binding; settings: Figures 3G–3I, 6B
In short: as §1

[4] = test system: CDK9; assay: Co-IP from HCT116 nuclear extracts: CDK9; type: binding; settings: Figure 6B
In short: as §1

[5] = test system: KAP1 target genes in shKAP1 HCT116 cells; assay: Reconstitution assay, RT-qPCR of KAP1 target genes; type: cell-based
[6] = test system: KAP1 target gene promoters; assay: FLAG ChIP-qPCR of reconstituted KAP1 proteins; type: cell-based; settings: shKAP1 HCT116, FLAG ChIP-qPCR, % Input, n=3, Figures 5I, 6F
In short: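 Epitope-tagged KAP1 was re-expressed in shKAP1 HCT116 cells by 1 µg plasmid transfection over 48 hr. Anti-FLAG ChIP used 0.5% formaldehyde crosslinking (10 min) and 150 mM glycine quench. Beads were washed 4 times with each of RIPA, low-salt, high-salt, LiCl and TE buffers. Elution was 30 min at 65°C, de-crosslinking 4 hr at 65°C with proteinase K, and read-out was qPCR.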

[7] = test system: Pol II at KAP1 target gene promoters; assay: ChIP-qPCR of Pol II after reconstitution; type: cell-based; settings: shKAP1 HCT116 reconstituted, n=3, Figure 6F
In short: (§2)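 shKAP1 HCT116 cells were transfected with 1 µg epitope-tagged plasmid (PolyJet) and harvested after 48 hr. Cells were crosslinked in 0.5% formaldehyde (10 min, room temperature), quenched with 150 mM glycine and lysed in Farnham buffer at 10×10^6 cells/mL. Beads were washed in RIPA, low-salt, high-salt (500 mM NaCl), LiCl and TE buffers, eluted in NaHCO3/SDS (30 min, 65°C) and de-crosslinked with proteinase K (4 hr, 65°C), then read by qPCR.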

[8] = test system: SMAD2 at KAP1 target gene promoters; assay: ChIP-qPCR of SMAD2 after reconstitution; type: cell-based; settings: shKAP1 HCT116 reconstituted, n=3, Figure 6F
In short: as §2

[9] = test system: CDK9 at KAP1 target gene promoters; assay: ChIP-qPCR of CDK9 after reconstitution; type: cell-based; settings: shKAP1 HCT116 reconstituted, n=3, Figure 6F
In short: as §2

| Compound | expression of KAP1 target genes after flavopiridol [1] | association with Pol II in nuclear extracts [2] | association with SMAD2 in nuclear extracts [3] | association with SMAD2 in nuclear extracts ([3]; listed as WT KAP1) | association with CDK9 in nuclear extracts [4] | restoration of KAP1 target gene expression (WT and point mutants) ([5]; shKAP1 HCT116, 48 hr, relative to shNT+GFP, normalized to RPL19, n=3, Figure 5H) | restored expression of all tested genes over GFP-expressing cells ([5]; shKAP1 HCT116, n=3, Figure 6E) | localization to KAP1 target gene promoters [6] | localization to KAP1 target gene promoters ([6]; listed as WT KAP1) | promoter recruitment of Pol II [7] | promoter recruitment of SMAD2 [8] | promoter recruitment of CDK9 [9] |
| --- | --- | --- | --- | --- | --- | --- | --- | --- | --- | --- | --- | --- |
| CN1CC[C@H](c2c(O)cc(O)c3c(=O)cc(-c4ccccc4Cl)oc23)[C@H](O)C1 [flavopiridol, Flavopiridol] | dampened expression of KAP1 target genes |  |  |  |  |  |  |  |  |  |  |  |
| KAP1: wild-type KAP1, STREP- or FLAG-tagged |  | co-purifies with both ectopically expressed and endogenous KAP1 | interactions between ectopically expressed and endogenous proteins | associates with all three factors | associates with all three factors | restored KAP1 target gene expression | ~ 2 fold | able to localize to both C1 (SMAD2+) and C2/C3 (SMAD2-) gene promoters | localized to all tested gene promoters | facilitate recruitment of Pol II and CDK9 | only facilitated SMAD2 recruitment to C1 (SMAD2+) gene promoters | facilitate recruitment of Pol II and CDK9 |
